In ChEMBL document CHEMBL3588757, “Structure-based design, synthesis and biological testing of piperazine-linked bis-epipodophyllotoxin etoposide analogs” (Bioorg Med Chem, 2015):
The source made the active and inactive calls. The calls are words filed in the database; no cut-off is given here.

Columns and labels:
NCI-H23 = assay: Cytotoxicity against human NCI-H23 cells assessed as cell growth at 5 uM by SRB assay; assay type: functional; settings: read-out: Activity
A498 = assay: Cytotoxicity against human A498 cells assessed as cell growth at 50 uM by SRB assay; assay type: functional; settings: read-out: Activity
MCF7 [1] = assay: Cytotoxicity against human MCF7 cells by SRB assay; assay type: functional
Summary of the method: (§1)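 NCI-60 panel screen; 5-dose testing giving GI50 per cell line, plus a single 10 µM one-dose test. Method details not given beyond the NCI screen.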

[2] = Cytotoxicity against human Hs578T cells assessed as cell growth at 5 uM by SRB assay; assay type: functional; settings: Hs-578T, read-out: Activity
Summary of the method: (§2)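 Measured in the NCI-60 human tumour cell line panel using five-dose testing. Growth was recorded at each dose for each cell line, and a GI50 was derived for each line.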

NCI-H322M = assay: Cytotoxicity against human NCI-H322M cells by SRB assay; assay type: functional; summary of the method: as §1
MCF7 [3] = assay: Cytotoxicity against human MCF7 cells assessed as cell growth at 0.005 uM by SRB assay; assay type: functional; settings: read-out: Activity
SF-539 = assay: Cytotoxicity against human SF539 cells assessed as cell growth at 50 uM by SRB assay; assay type: functional; settings: read-out: Activity
HCT-15 = assay: Cytotoxicity against human HCT15 cells assessed as cell growth at 50 uM by SRB assay; assay type: functional; settings: read-out: Activity; summary of the method: as §2
COLO 205 = assay: Cytotoxicity against human COLO205 cells assessed as cell growth at 50 uM by SRB assay; assay type: functional; settings: read-out: Activity
SN12C = assay: Cytotoxicity against human SN12C cells assessed as cell growth at 50 uM by SRB assay; assay type: functional; settings: read-out: Activity
SK-OV-3 = assay: Cytotoxicity against human SKOV3 cells assessed as cell growth at 50 uM by SRB assay; assay type: functional; settings: read-out: Activity
K562 [4] = assay: Induction of apoptosis in human K562 cells assessed as increase in proportion of apoptotic and apoptotic/necrotic cells at 1 uM after 24 to 48 hrs by annexin V-FITC/propidium iodide staining based two-color fluorescence flow cytometry; assay type: functional, cell-based
Summary of the method: (§3)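 K562 cells (1 × 10^6/mL), untreated or given 1 µM compound (10 µM etoposide control) at 37 °C for 24 h or 48 h. Annexin V-FITC plus propidium iodide two-colour flow cytometry. Cells are scored as viable, apoptotic-only (annexin+/PI−), apoptotic/necrotic (annexin+/PI+) or necrotic.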

K562 [5] = assay: Induction of apoptosis in human K562 cells assessed as increase in caspase 3/7 activity at 1 uM by luminescence analysis; assay type: functional, cell-based; settings: TDE = time-dependent effect
Summary of the method: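 K562 cells at 2 × 10^5 cells/mL treated with vehicle or 1 µM compound for 24 or 48 h. Lysates assayed with a luminogenic DEVD-aminoluciferin caspase-3/7 substrate and read by luminescence. Four wells (eight for control); unpaired t-test vs control; repeated on two days.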

K562 [6] = assay: Induction of apoptosis in human K562 cells assessed as decrease in proportion of viable cells at 1 uM after 24 to 48 hrs by annexin V-FITC/propidium iodide staining based two-color fluorescence flow cytometry; assay type: functional, cell-based; summary of the method: as §3
[7] = biological target: DNA topoisomerase 2-alpha (Homo sapiens) (UniProt P11388); assay: Inhibition of full-length human recombinant topoisomerase 2-alpha assessed as conversion of […] DNA at 100 uM by ethidium bromide based gel-assay
Chain of DNA topoisomerase 2-alpha (Homo sapiens) (P11388 whole entry): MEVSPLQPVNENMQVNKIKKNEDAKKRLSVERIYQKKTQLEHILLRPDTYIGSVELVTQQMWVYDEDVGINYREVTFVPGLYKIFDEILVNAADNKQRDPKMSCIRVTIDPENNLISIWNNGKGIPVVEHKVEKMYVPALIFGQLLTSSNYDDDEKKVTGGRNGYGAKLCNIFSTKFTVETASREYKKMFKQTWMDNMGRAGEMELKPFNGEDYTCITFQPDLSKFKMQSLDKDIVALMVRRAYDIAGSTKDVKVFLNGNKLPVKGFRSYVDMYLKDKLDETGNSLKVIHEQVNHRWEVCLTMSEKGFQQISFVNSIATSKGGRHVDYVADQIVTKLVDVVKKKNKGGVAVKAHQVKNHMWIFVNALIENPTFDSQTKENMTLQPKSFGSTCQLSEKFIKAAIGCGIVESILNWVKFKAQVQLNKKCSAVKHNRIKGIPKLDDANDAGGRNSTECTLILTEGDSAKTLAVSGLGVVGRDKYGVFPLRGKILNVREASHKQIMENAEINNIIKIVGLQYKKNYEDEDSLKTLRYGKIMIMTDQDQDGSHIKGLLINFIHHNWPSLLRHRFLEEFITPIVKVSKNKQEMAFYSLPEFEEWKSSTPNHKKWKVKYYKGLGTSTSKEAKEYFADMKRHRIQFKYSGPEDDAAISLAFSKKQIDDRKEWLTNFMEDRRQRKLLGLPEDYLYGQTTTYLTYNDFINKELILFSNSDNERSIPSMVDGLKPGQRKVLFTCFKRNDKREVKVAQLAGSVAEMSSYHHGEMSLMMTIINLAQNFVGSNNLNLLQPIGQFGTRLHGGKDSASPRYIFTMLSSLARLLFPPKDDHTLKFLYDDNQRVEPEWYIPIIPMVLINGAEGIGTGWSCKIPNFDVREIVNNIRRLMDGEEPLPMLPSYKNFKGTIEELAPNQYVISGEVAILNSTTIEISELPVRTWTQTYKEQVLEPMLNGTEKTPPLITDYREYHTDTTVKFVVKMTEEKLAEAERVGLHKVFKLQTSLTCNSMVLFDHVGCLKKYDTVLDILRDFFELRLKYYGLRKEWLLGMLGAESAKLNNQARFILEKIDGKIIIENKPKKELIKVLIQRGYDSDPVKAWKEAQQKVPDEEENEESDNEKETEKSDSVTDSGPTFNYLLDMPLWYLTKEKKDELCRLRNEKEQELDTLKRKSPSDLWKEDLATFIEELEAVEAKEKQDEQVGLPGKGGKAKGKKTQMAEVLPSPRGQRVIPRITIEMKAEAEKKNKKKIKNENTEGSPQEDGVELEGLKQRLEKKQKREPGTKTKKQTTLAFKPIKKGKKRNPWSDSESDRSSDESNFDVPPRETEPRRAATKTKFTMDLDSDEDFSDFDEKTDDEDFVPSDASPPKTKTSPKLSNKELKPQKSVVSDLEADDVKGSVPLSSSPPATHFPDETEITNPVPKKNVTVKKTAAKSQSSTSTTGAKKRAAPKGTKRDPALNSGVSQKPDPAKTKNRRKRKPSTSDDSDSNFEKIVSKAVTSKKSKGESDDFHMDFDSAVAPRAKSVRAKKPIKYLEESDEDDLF

[8] = biological target: DNA topoisomerase 2-alpha (Homo sapiens) (UniProt P11388); assay: Inhibition of full-length human recombinant topoisomerase 2-alpha-mediated decatenation activity of kDNA at >10 uM by ethidium bromide based gel-assay
CHO [9] = assay: Induction of apoptosis in CHO cells assessed as increase in sub-G0/G1 cell population at 1 uM after 49 hrs by propidium iodide staining based flow cytometry; assay type: functional; settings: Cricetulus griseus
Summary of the method: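 CHO cells grown to confluence in α-MEM/10% FCS, serum-starved 48 h (0% FCS), then seeded at 2 × 10^5 cells/mL and repleted with 10% FCS. Continuously treated from repletion with 1 µM compound (10 µM etoposide, DMSO control) for various times. Propidium iodide DNA staining, flow cytometric phase distribution including sub-G0/G1.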

CHO [10] = assay: Induction of cell cycle arrest in CHO cells assessed as accumulation at G2/M phase at 1 uM by propidium iodide staining based flow cytometry; assay type: functional; settings: Cricetulus griseus
[11] = read-out: LC50 (the source's name)
[12] = read-out: pLC50 (the source's name) (converted)

Compound	growth at 5 µM (NCI-H23) [%]	growth at 50 µM (A498) [%]	GI50 (MCF7 [1]; read-out: GI50) [µM]	CC50 (MCF7 [1]; [11]) [µM]	TGI (MCF7 [1]; read-out: TGI) [µM]	GI50 (MCF7 [1]; read-out: pGI50 (converted)) [µM]	CC50 (MCF7 [1]; [12]) [µM]	TGI (MCF7 [1]; read-out: pTGI (converted)) [µM]	growth at 5 µM [2] [%]	GI50 (NCI-H322M; read-out: GI50) [µM]	CC50 (NCI-H322M; [11]) [µM]	TGI (NCI-H322M; read-out: TGI) [µM]	GI50 (NCI-H322M; read-out: pGI50 (converted)) [µM]	CC50 (NCI-H322M; [12]) [µM]	TGI (NCI-H322M; read-out: pTGI (converted)) [µM]	growth at 0.005 µM (MCF7 [3]) [%]	growth at 50 µM (HCT-15) [%]	growth at 50 µM (COLO 205) [%]	further results
COc1cc([C@@H]2c3cc4c(cc3[C@@H](NC(=O)CN3CCN(CCCCCCN5CCN(CC(=O)N[C@@H]6c7cc8c(cc7[C@@H](c7cc(OC)c(O)c(OC)c7)[C@H]7C(=O)OC[C@@H]76)OCO8)CC5)CC3)[C@H]3COC(=O)[C@H]23)OCO4)cc(OC)c1O	44	-10	0.195	> 50	> 50	0.195	> 50.1	> 50.1	64	30.7	> 50	> 50	30.9	> 50.1	> 50.1	80	60	-3	growth at 50 µM (SF-539): -38%
COc1cc([C@@H]2c3cc4c(cc3[C@@H](NC(=O)CN3CCN(CCCCCCCCCCN5CCN(CC(=O)N[C@@H]6c7cc8c(cc7[C@@H](c7cc(OC)c(O)c(OC)c7)[C@H]7C(=O)OC[C@@H]76)OCO8)CC5)CC3)[C@H]3COC(=O)[C@H]23)OCO4)cc(OC)c1O	-35	-97	0.114	37.4	8.5	0.115	37.2	8.51	41	0.387	> 50	1.64	0.389	> 50.1	1.62	90	-64	-35	growth at 50 µM (SN12C): -44%; growth at 50 µM (SK-OV-3): -100%; Activity (K562 [4]): Active; Activity (K562 [5]): tde; Activity (K562 [6]): Active; Inhibition (qualitative activity call) [7]: Active; Inhibition of decatenation activity (qualitative) [8]: Active; Activity (CHO [9]): Active; Activity (CHO [10]): Active
